Source: ChEMBL document CHEMBL1914346, “Discovery and synthesis of novel substituted benzocoumarins as orally active lipid modulating agents” (Bioorg Med Chem Lett, 2011)

Experiments:
Syrian golden hamster [1] = test: Antidyslipidemic activity in high fat diet-fed dyslipidemic syrian golden hamster model assessed as decrease in serum triglyceride level at 10 mg/kg, po administered once daily for 7 days relative to vehicle treated control; type: functional, Mesocricetus auratus; design: scale not given: the % may be the effect or the level left
Outline: (§1)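 Male Golden Syrian hamsters, 12 weeks old, 110 ± 10 g, eight per group, fed high-fat diet plus fructose daily on days 1–10. Oral dosing once daily on days 4–10 in 0.1% gum acacia; HFD-fed vehicle animals served as controls. After the last dose, retro-orbital blood was taken into EDTA and plasma lipids were measured enzymatically on an autoanalyzer. Results are % change versus HFD controls; t-test/ANOVA, p<0.05.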

Syrian golden hamster [2] = test: Antidyslipidemic activity in high fat diet-fed dyslipidemic syrian golden hamster model assessed as increase in serum HDL level at 10 mg/kg, po administered once daily for 7 days relative to vehicle treated control; type: functional, Mesocricetus auratus; outline: as §1
Syrian golden hamster [3] = test: Antidyslipidemic activity in high fat diet-fed dyslipidemic syrian golden hamster model assessed as increase in serum ratio of serum HDL/total cholesterol level at 10 mg/kg, po administered once daily for 7 days relative to vehicle treated control; type: functional, Mesocricetus auratus; outline: as §1
[4] = Antioxidant activity assessed as trolox equivalent by TEAC assay; type: functional
Syrian golden hamster [5] = test: Antidyslipidemic activity in high fat diet-fed dyslipidemic syrian golden hamster model assessed as decrease in serum total cholesterol level at 10 mg/kg, po administered once daily for 7 days relative to vehicle treated control; type: functional, Mesocricetus auratus; design: scale not given: the % may be the effect or the level left; outline: as §1
Syrian golden hamster [6] = test: Toxicity in syrian golden hamster; type: organism-based, Mesocricetus auratus; conditions: in vivo
Outline: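 HFD-fed male Golden Syrian hamsters, eight per group, dosed orally at 10 mg/kg once daily for 7 days in 0.1% gum acacia. Body weight was recorded daily and food intake was monitored, then compared with HFD vehicle controls.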

Syrian golden hamster [7] = test: Antidyslipidemic activity in high fat diet-fed dyslipidemic syrian golden hamster model assessed as decrease in serum LDL level at 10 mg/kg, po administered once daily for 7 days relative to vehicle treated control; type: functional, Mesocricetus auratus; design: scale not given: the % may be the effect or the level left; outline: as §1
[8] = target: T1, 3-hydroxy-3-methylglutaryl-coenzyme A reductase (Homo sapiens) (UniProt P04035); test: Inhibition of HMG-CoA reductase using HMG-CoA as substrate at 5 uM
T1 sequence (whole entry): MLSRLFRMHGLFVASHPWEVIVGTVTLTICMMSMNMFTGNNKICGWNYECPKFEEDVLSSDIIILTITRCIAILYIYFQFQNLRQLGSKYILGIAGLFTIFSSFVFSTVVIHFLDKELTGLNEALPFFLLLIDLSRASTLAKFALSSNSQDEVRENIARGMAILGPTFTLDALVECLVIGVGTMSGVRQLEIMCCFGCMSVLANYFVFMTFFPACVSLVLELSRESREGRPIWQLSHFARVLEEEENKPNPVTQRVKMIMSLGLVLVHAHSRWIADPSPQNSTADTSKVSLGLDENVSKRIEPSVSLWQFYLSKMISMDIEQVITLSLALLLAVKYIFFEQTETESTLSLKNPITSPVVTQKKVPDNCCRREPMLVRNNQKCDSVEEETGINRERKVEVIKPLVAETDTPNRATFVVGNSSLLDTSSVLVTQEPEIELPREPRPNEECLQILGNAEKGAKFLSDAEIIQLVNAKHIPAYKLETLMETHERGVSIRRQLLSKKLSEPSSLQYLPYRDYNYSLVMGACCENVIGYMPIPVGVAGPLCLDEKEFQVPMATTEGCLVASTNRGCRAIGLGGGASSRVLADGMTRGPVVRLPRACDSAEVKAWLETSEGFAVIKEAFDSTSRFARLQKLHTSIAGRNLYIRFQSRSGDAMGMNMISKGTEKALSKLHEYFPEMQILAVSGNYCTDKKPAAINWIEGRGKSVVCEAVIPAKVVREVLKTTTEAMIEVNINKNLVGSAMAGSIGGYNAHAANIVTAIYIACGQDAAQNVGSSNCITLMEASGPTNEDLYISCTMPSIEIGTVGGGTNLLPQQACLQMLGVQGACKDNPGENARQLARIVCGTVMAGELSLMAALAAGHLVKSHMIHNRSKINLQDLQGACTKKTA
Outline: (§2)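 HMG-CoA reductase kit assay using supplied HMGR enzyme, HMG-CoA substrate, NADPH and assay buffer. Test concentrations were 5, 10, 25, 50 and 100 µM, with % inhibition recorded at each.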

[9] = target: T1, 3-hydroxy-3-methylglutaryl-coenzyme A reductase (Homo sapiens); test: Inhibition of HMG-CoA reductase using HMG-CoA as substrate at 100 uM; outline: as §2
Syrian golden hamster [10] = test: Antidyslipidemic activity in high fat diet-fed dyslipidemic syrian golden hamster model assessed as decrease in serum LDL level at 25 mg/kg, po administered once daily for 7 days relative to vehicle treated control; type: functional, Mesocricetus auratus; design: scale not given: the % may be the effect or the level left; outline: as §1
[11] = target: T1, 3-hydroxy-3-methylglutaryl-coenzyme A reductase (Homo sapiens); test: Inhibition of HMG-CoA reductase using HMG-CoA as substrate at 50 uM; outline: as §2
Syrian golden hamster [12] = test: Antidyslipidemic activity in high fat diet-fed dyslipidemic syrian golden hamster model assessed as increase in serum ratio of HDL/total cholesterol level at 25 mg/kg, po administered once daily for 7 days relative to vehicle treated control; type: functional, Mesocricetus auratus; outline: as §1
Syrian golden hamster [13] = test: Antidyslipidemic activity in high fat diet-fed dyslipidemic syrian golden hamster model assessed as increase in serum HDL level at 25 mg/kg, po administered once daily for 7 days relative to vehicle treated control; type: functional, Mesocricetus auratus; outline: as §1
[14] = target: T1, 3-hydroxy-3-methylglutaryl-coenzyme A reductase (Homo sapiens); test: Inhibition of HMG-CoA reductase using HMG-CoA as substrate at 25 uM; outline: as §2
[15] = target: T1, 3-hydroxy-3-methylglutaryl-coenzyme A reductase (Homo sapiens); test: Inhibition of HMG-CoA reductase using HMG-CoA as substrate at 10 uM; outline: as §2
Syrian golden hamster [16] = test: Antidyslipidemic activity in high fat diet-fed dyslipidemic syrian golden hamster model assessed as decrease in serum total cholesterol level at 25 mg/kg, po administered once daily for 7 days relative to vehicle treated control; type: functional, Mesocricetus auratus; design: scale not given: the % may be the effect or the level left; outline: as §1
Syrian golden hamster [17] = test: Antidyslipidemic activity in high fat diet-fed dyslipidemic syrian golden hamster model assessed as decrease in serum triglyceride level at 25 mg/kg, po administered once daily for 7 days relative to vehicle treated control; type: functional, Mesocricetus auratus; design: scale not given: the % may be the effect or the level left; outline: as §1
Syrian golden hamster [18] = test: Antidyslipidemic activity in high fat diet-fed dyslipidemic syrian golden hamster model assessed as increase in serum LDL level at 10 mg/kg, po administered once daily for 7 days relative to vehicle treated control; type: functional, Mesocricetus auratus; outline: as §1

In the case of `Cc1cc(=O)oc2c3c(ccc12)C(=O)/C(=C/NCCCO)C=C3C=O`, the Activity (Syrian golden hamster [1]) is reported as 50%, the Activity (Syrian golden hamster [2]) is reported as 3% and the Activity (Syrian golden hamster [3]) is reported as 39%. The Activity [4] was 1.46 mM, the Activity (Syrian golden hamster [5]) was 26% and the Activity (Syrian golden hamster [6]) was “Non-toxic”. It also gave an Activity (Syrian golden hamster [7]) of 21%.
With `CC[C@H](C)C(=O)O[C@H]1C[C@@H](C)C=C2C=C[C@H](C)[C@H](CC[C@@H]3C[C@@H](O)CC(=O)O3)[C@H]21` [LOVASTATIN] the inhibition [8] was 27.5%, the inhibition [9] was 84.4% and the Activity (Syrian golden hamster [10]) was 11%. For the same molecule, the inhibition [11] was 77.3%, the Activity (Syrian golden hamster [12]) was 12% and the Activity (Syrian golden hamster [13]) was 3%. The inhibition [14] was 69.1%, the inhibition [15] was 46.7% and the Activity (Syrian golden hamster [16]) was 9%. For the same molecule, the Activity (Syrian golden hamster [17]) was 29%.
`COc1cccc(CN/C=C2\C=C(C=O)c3c(ccc4c(C)cc(=O)oc34)C2=O)c1` gave an Activity (Syrian golden hamster [1]) of 52%, an Activity (Syrian golden hamster [2]) of 3% and an Activity (Syrian golden hamster [3]) of 93%. For the same molecule, the Activity [4] was 1.26 mM, the Activity (Syrian golden hamster [5]) was 47% and the Activity (Syrian golden hamster [6]) was “Non-toxic”. The Activity (Syrian golden hamster [7]) was 59%.
`Cc1cc(=O)oc2c3c(ccc12)C(=O)/C(=C/Nc1ccccc1O)C=C3C=O` gave an Activity (Syrian golden hamster [1]) of 42%, an Activity (Syrian golden hamster [2]) of 15% and an Activity (Syrian golden hamster [3]) of 19%. For the same molecule, the Activity (Syrian golden hamster [18]) was 12%, the Activity [4] was 0.36 mM and the Activity (Syrian golden hamster [5]) was 3%. The Activity (Syrian golden hamster [6]) was “Non-toxic”.
With `Cc1cc(=O)oc2c3c(ccc12)C(=O)/C(=C/NCCCl)C=C3C=O` the Activity (Syrian golden hamster [1]) was 47%, the Activity (Syrian golden hamster [2]) was 19% and the Activity (Syrian golden hamster [3]) was 9%. The Activity [4] was 0.38 mM, the Activity (Syrian golden hamster [5]) was 17% and the Activity (Syrian golden hamster [6]) was “Non-toxic”. For the same molecule, the Activity (Syrian golden hamster [7]) was 14%.
Work on `Cc1cccc(C)c1N/C=C1\C=C(C=O)c2c(ccc3c(C)cc(=O)oc23)C1=O` yielded an Activity (Syrian golden hamster [1]) of 16%, an Activity (Syrian golden hamster [2]) of 1% and an Activity (Syrian golden hamster [3]) of 43%. For the same molecule, the Activity [4] was 0.99 mM, the Activity (Syrian golden hamster [5]) was 30% and the Activity (Syrian golden hamster [6]) was “Non-toxic”. For the same molecule, the Activity (Syrian golden hamster [7]) was 40%.
